Assay results from ChEMBL document CHEMBL1143074, “Symplocamide A, a potent cytotoxin and chymotrypsin inhibitor from the marine Cyanobacterium Symploca sp” (J Nat Prod, 2008).
Calls of active or inactive are those of the source. No cut-off for these calls is given here.

Assays:
[1] = Inhibition of chymotrypsin
Summary of the method: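 Spectrophotometric assay: 0.0025 mg/mL chymotrypsin (0.0086 U) with 0.53 mM BTEE in 38 mM Tris-HCl pH 7.8, 53 mM CaCl2, 0.5 mM HCl and 32% MeOH at 25 °C. Inhibitor (from MeOH dilutions, final 6.25 × 10-5 to 7.5 × 10^-9 M) was equilibrated with substrate before enzyme addition. Absorbance at 256 nm was followed for 5 min, and the 0.5–1.5 min interval was analyzed.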

[2] = Inhibition of trypsin at 10 uM

| IC50 [1] [nM] | Activity [2] | Compound |
| --- | --- | --- |
| 2400 | inactive | CCCCCC(=O)N[C@@H](CC(=O)O)C(=O)N[C@@H]1C(=O)N[C@@H](Cc2ccc(O)cc2)C(=O)N[C@H]2CC[C@@H](O)N(C2=O)[C@@H]([C@@H](C)CC)C(=O)N(C)[C@@H](Cc2ccc(O)cc2)C(=O)N[C@@H](C(C)C)C(=O)O[C@@H]1C [MICROPEPTIN SD979] |
| 3800 | inactive | CC[C@H](C)[C@@H]1NC(=O)[C@H](Cc2ccc(O)cc2)N(C)C(=O)[C@H](CC(C)C)N2C(=O)[C@H](CC[C@H]2OC)NC(=O)[C@H](CC(C)C)NC(=O)[C@@H]2[C@@H](OC1=O)C(C)CN2C(=O)[C@H](CCC(N)=O)NC(C)=O (stereo partly specified) [NOSTOPEPTIN F] |
| 1730 | – | CC[C@H](C)[C@@H]1NC(=O)[C@H](Cc2ccc(O)cc2)N(C)C(=O)[C@H]([C@@H](C)CC)N2C(=O)C(CCC2O)NC(=O)[C@H](CC(C)C)NC(=O)[C@@H]2C(OC1=O)C(C)CN2C(=O)[C@H](CCC(N)=O)NC(C)=O (stereo in doubt; form 1) [NOSTOPEPTIN B] |
| 400 | inactive | CC[C@H](C)[C@@H]1NC(=O)[C@H](Cc2ccccc2)N(C)C(=O)[C@H](C(C)C)N2C(=O)[C@H](CC[C@H]2O)NC(=O)[C@H](CC2C=CC(O)CC2)NC(=O)[C@@H](NC(=O)[C@@H](N)CCC(=O)O)[C@@H](C)OC1=O (stereo partly specified) [MICROPEPTIN 88A] |
| 3130 | inactive | CCCCCC(=O)N[C@@H](CC(=O)O)C(=O)N[C@@H]1C(=O)N[C@@H](Cc2ccc(O)cc2)C(=O)N[C@H]2CC[C@@H](O)N(C2=O)[C@@H]([C@@H](C)CC)C(=O)N(C)[C@@H](Cc2c[nH]c3ccccc23)C(=O)N[C@@H](C(C)C)C(=O)O[C@@H]1C [MICROPEPTIN SD1002] |
| 4500 | inactive | CCCC(=O)N[C@@H](Cc1ccccc1)C(=O)N[C@@H](CCC(=O)O)C(=O)N[C@@H]1C(=O)N[C@@H](Cc2ccc(O)cc2)C(=O)N[C@H]2CC[C@@H](O)N(C2=O)[C@@H](C(C)C)C(=O)N(C)[C@@H](Cc2ccccc2)C(=O)N[C@@H]([C@@H](C)CC)C(=O)O[C@@H]1C [MICROPEPTIN 88C] |
| 1890 | inactive | CC[C@@H](C)[C@@H]1NC(=O)[C@H](Cc2ccc(OC)cc2)N(C)C(=O)[C@H]([C@@H](C)CC)N2C(=O)[C@H](CC[C@H]2O)NC(=O)[C@H](CCc2ccc(O)cc2)NC(=O)[C@@H](NC(=O)[C@H](CCc2ccc(O)cc2)NC(=O)[C@@H](COS(=O)(=O)O)OC)[C@@H](C)OC1=O [OSCILLAPEPTIN A] |
| 4000 | inactive | CC(C)[C@H](NC(=O)[C@@H](C)NC(=O)[C@H](CCCc1ccc(O)cc1)NC(=O)[C@H](O)CO)C(=O)N[C@@H]1C(=O)N[C@@H](Cc2ccc(O)cc2)C(=O)N[C@H]2CC[C@@H](O)N(C2=O)[C@@H]([C@@H](C)O)C(=O)N(C)[C@@H](Cc2ccc(O)c(Br)c2)C(=O)N[C@@H](C(C)C)C(=O)O[C@@H]1C [LARGAMIDE F] |
| 1470 | inactive | CCCC(=O)N[C@@H](CCC(N)=O)C(=O)N1CC(C)C2OC(=O)[C@H]([C@@H](C)CC)NC(=O)[C@H](Cc3ccc(O)cc3)N(C)C(=O)[C@H]([C@@H](C)CC)N3C(=O)C(CCC3O)NC(=O)[C@H](CC(C)C)NC(=O)[C@H]21 (stereo partly specified) [NOSTOPEPTIN A] |
| 10000 | inactive | CC(C)C[C@@H]1NC(=O)[C@@H](NC(=O)[C@@H](NC(=O)[C@H](C)NC(=O)[C@H](CCCc2ccc(O)cc2)NC(=O)[C@H](O)CO)C(C)C)[C@@H](C)OC(=O)[C@H](C(C)C)NC(=O)[C@H](Cc2ccc(O)c(Br)c2)N(C)C(=O)[C@H]([C@@H](C)O)N2C(=O)[C@H](CC[C@H]2O)NC1=O [LARGAMIDE D] |
| 3600 | inactive | CC[C@H](C)[C@@H]1NC(=O)[C@H](Cc2ccc(O)cc2)N(C)C(=O)[C@H](CC(C)C)N2C(=O)[C@H](CC[C@H]2O)NC(=O)[C@H](CC(C)C)NC(=O)[C@@H]2[C@@H](OC1=O)C(C)CN2C(=O)[C@H](CCC(N)=O)NC(C)=O (stereo partly specified) [NOSTOPEPTIN E] |
| 2640 | – | CC[C@@H](C)[C@@H]1NC(=O)[C@H](Cc2ccccc2)N(C)C(=O)[C@H]([C@@H](C)CC)N2C(=O)[C@H](CC[C@H]2O)NC(=O)[C@H](CCc2ccc(O)cc2)NC(=O)[C@@H](NC(=O)[C@@H](CCc2ccc(O)cc2)NC(=O)[C@@H](COS(=O)(=O)O)OC)[C@@H](C)OC1=O [OSCILLAPEPTIN E] |
| 3200 | inactive | CC[C@H](C)[C@@H]1NC(=O)[C@H](Cc2ccc(OC)cc2)N(C)C(=O)[C@H](CC(C)C)N2C(=O)[C@H](CC[C@H]2OC)NC(=O)[C@H](CC(C)C)NC(=O)[C@@H]2[C@@H](OC1=O)C(C)CN2C(=O)[C@H](CCC(N)=O)NC(C)=O (stereo partly specified) [NOSTOPEPTIN J] |
| 1950 | – | CC[C@H](C)[C@@H]1NC(=O)[C@H](Cc2ccccc2)N(C)C(=O)[C@H]([C@@H](C)CC)N2C(=O)[C@H](CC[C@H]2O)NC(=O)[C@H](C[C@H]2C=C[C@H](O)CC2)NC(=O)[C@@H](NC(=O)[C@H](CCc2ccc(O)cc2)NC(=O)[C@@H](COS(=O)(=O)O)OC)[C@@H](C)OC1=O [OSCILLAPEPTIN D] |
| 2100 | inactive | CC[C@H](C)[C@@H]1NC(=O)[C@H](Cc2ccc(OC)cc2)N(C)C(=O)[C@H]([C@@H](C)O)N2C(=O)[C@H](CC[C@H]2O)NC(=O)[C@H](CC(C)C)NC(=O)[C@@H](NC(=O)[C@H](CCC(N)=O)NC(=O)[C@@H](NC(=O)[C@@H](O)CO)C(C)C)[C@@H](C)OC1=O [PLANKTOPEPTIN BL1061] |
| 4400 | inactive | CC[C@H](C)[C@@H]1NC(=O)[C@H](Cc2ccc(O)cc2)N(C)C(=O)[C@H](CC(C)C)N2C(=O)[C@H](CC[C@H]2O)NC(=O)[C@H](CCC(N)=O)NC(=O)[C@@H](NC(=O)[C@@H](O)Cc2ccc(O)cc2)[C@@H](C)OC1=O [MICROPEPTIN SF909] |
| 960 | inactive | CCCCCC(=O)NCC(=O)N[C@H](C(=O)N[C@@H]1C(=O)N[C@@H](CCC(N)=O)C(=O)N[C@H]2CC[C@@H](O)N(C2=O)[C@@H](Cc2ccccc2)C(=O)N(C)[C@@H](Cc2c[nH]c3ccccc23)C(=O)N[C@@H](C(C)C)C(=O)O[C@@H]1C)[C@@H](C)O [MICROPEPTIN 103] |
| 1780 | – | CC[C@@H](C)[C@@H]1NC(=O)[C@H](Cc2ccc(OC)cc2)N(C)C(=O)[C@H]([C@@H](C)CC)N2C(=O)[C@H](CC[C@H]2O)NC(=O)[C@H](CCc2ccc(OC)cc2)NC(=O)[C@@H](NC(=O)[C@H](CCc2ccc(O)cc2)NC(=O)[C@@H](COS(=O)(=O)O)OC)[C@@H](C)OC1=O [OSCILLAPEPTIN B] |
| 8960 | inactive | CCCC(=O)N[C@@H](Cc1ccccc1)C(=O)N[C@@H](CCC(=O)O)C(=O)N[C@@H]1C(=O)N[C@@H](CC2C=CC(O)CC2)C(=O)N[C@H]2CC[C@@H](O)N(C2=O)[C@@H](C(C)C)C(=O)N(C)[C@@H](Cc2ccccc2)C(=O)N[C@@H]([C@@H](C)CC)C(=O)O[C@@H]1C (stereo partly specified) [MICROPEPTIN 88D] |
| 4900 | inactive | CCCC(=O)N[C@@H](Cc1ccccc1)C(=O)N[C@@H](CCC(=O)O)C(=O)N[C@@H]1C(=O)N[C@@H](CC(C)C)C(=O)N[C@H]2CC[C@@H](O)N(C2=O)[C@@H](C(C)C)C(=O)N(C)[C@@H](Cc2ccccc2)C(=O)N[C@@H]([C@@H](C)CC)C(=O)O[C@@H]1C [MICROPEPTIN 88E] |
| – | inactive | CC[C@H](C)[C@@H]1NC(=O)[C@H](Cc2ccc(O)cc2)N(C)C(=O)[C@H]([C@@H](C)CC)N2C(=O)C(CCC2O)NC(=O)[C@H](CC(C)C)NC(=O)[C@@H]2C(OC1=O)C(C)CN2C(=O)[C@H](CCC(N)=O)NC(C)=O (stereo in doubt; form 1) |
| 2820 | – | CC[C@@H](C)[C@@H]1NC(=O)[C@H](Cc2ccccc2)N(C)C(=O)[C@H]([C@@H](C)CC)N2C(=O)[C@H](CC[C@H]2OC)NC(=O)[C@H](CC2C=CC(O)C=C2)NC(=O)[C@@H](NC(=O)[C@@H](CCc2ccc(O)cc2)NC(=O)[C@@H](CO)OC)[C@@H](C)OC1=O (stereo partly specified) [OSCILLAPEPTIN C] |

| Compound | IC50 [1] [nM] | Activity [2] |
| --- | --- | --- |
| CCCCCC(=O)N[C@@H](CC(=O)O)C(=O)N[C@@H]1C(=O)N[C@@H](Cc2ccc(O)cc2)C(=O)N[C@H]2CC[C@@H](O)N(C2=O)[C@@H](CC(C)C)C(=O)N(C)[C@@H](Cc2ccccc2)C(=O)N[C@@H](C(C)C)C(=O)O[C@@H]1C [CYANOPEPTOLIN 963A] | 900 | inactive |
| CC(=O)N[C@@H](CCC(N)=O)C(=O)N[C@@H]1C(=O)N[C@@H](CC(C)C)C(=O)N[C@H]2CC[C@@H](O)N(C2=O)[C@@H](Cc2ccccc2)C(=O)N(C)[C@@H](Cc2ccc(O)cc2)C(=O)N[C@@H](C(C)C)C(=O)O[C@@H]1C [NOSTOPEPTIN BN920] | 110 | inactive |
| CC(=O)N[C@@H](CCC(N)=O)C(=O)N[C@@H]1C(=O)N[C@@H](CC(C)C)C(=O)N[C@H]2CC[C@@H](O)N(C2=O)[C@@H](Cc2ccccc2)C(=O)N(C)[C@@H](Cc2ccc(O)c(Cl)c2)C(=O)N[C@@H](C(C)C)C(=O)O[C@H]1C [CYANOPEPTOLIN 954] | 40 | inactive |
| CC[C@H](C)[C@@H]1NC(=O)[C@H](Cc2ccc(O)cc2)N(C)C(=O)[C@H](Cc2ccccc2)N2C(=O)[C@H](CC[C@H]2O)NC(=O)[C@H](Cc2ccccc2)NC(=O)[C@@H](NC(=O)[C@@H](O)COP(=O)(O)O)[C@@H](C)OC1=O [MICROPEPTIN T 20] | 2.5 | – |
| C/C=C1\NC(=O)[C@@H](NC(=O)[C@H](CCc2ccc(O)cc2)NC(=O)[C@H](C)NC(=O)[C@H](O)COS(=O)(=O)O)[C@@H](C)OC(=O)[C@H](C(C)C)NC(=O)[C@H](Cc2ccc(O)cc2)N(C)C(=O)[C@H](Cc2ccccc2)N2C(=O)[C@H](CC[C@H]2O)NC1=O [LYNGBYASTATIN 4] | – | inactive |
